In ChEMBL document CHEMBL3612041, “Combating highly resistant emerging pathogen Mycobacterium abscessus and Mycobacterium tuberculosis with novel salicylanilide esters and carbamates” (Eur J Med Chem, 2015):
Converted amounts (≈) assume the structure as drawn.

Assays:
[1] = tested on: Mycobacteroides abscessus; assay: Antimycobacterial activity against Mycobacterium abscessus ATCC 19977 after 7 days by serial dilution method; format: functional
Summary of the method: (§1)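 Serial dilution in in-house Sula semisynthetic medium, pH 6.5. Compounds added as DMSO solutions at 10 doses, final 0.05–100 µg/mL. Incubation at 37 °C, 7 days for M. abscessus and 28 days for M. tuberculosis strains. MIC taken as the lowest concentration giving visible growth inhibition, confirmed by CFU on drug-free Löwenstein-Jensen medium after further equal incubation. Repeated at least twice.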

[2] = Solubility of the compound in RPMI-1640/Sula media by spectrophotometric analysis; format: physicochemical
Summary of the method: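 Solubility measured under assay conditions in RPMI and Sula media with 1 v/v% DMSO. Undissolved compound removed on a PVDF filter. 120 µL filtrate mixed with 80 µL acetonitrile, and concentration measured spectrophotometrically.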

[3] = tested on: Mycobacterium tuberculosis; assay: Antimycobacterial activity against Mycobacterium tuberculosis H37Rv ATCC 27294 after 28 days by serial dilution method; format: functional; conditions: for MIC: Mycobacterium tuberculosis, H37Rv ATCC 27294, 672 h; summary of the method: as §1
[4] = tested on: MONO-MAC-6; assay: Cytostatic activity against human MONO-MAC-6 cells assessed as cell viability after 16 hrs by MTT assay; format: cell-based; conditions: MONO-MAC-6, 16 h
Summary of the method: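 MonoMac6 cells kept in RPMI-1640 with 10% FCS, 2 mM L-glutamine and gentamycin at 37 °C, 5% CO2. Cells plated 10⁵ per well and treated after 24 h for 16 h in serum-free RPMI (1.0 v/v% DMSO), 5×10⁻² to 10² µM. MTT at 367 µg/mL final for 3.5 h, crystals dissolved in DMSO, OD540 minus OD620. Cytotoxicity % versus untreated control fitted sigmoidally for IC50. Two independent experiments, 4–8 parallels.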

[5] = Selectivity index, ratio of IC50 for human MONO-MAC-6 cells to MIC for Mycobacterium abscessus ATCC 19977; format: toxicity; conditions: read-out: Selectivity Index
[6] = Selectivity index, ratio of IC50 for human MONO-MAC-6 cells to MIC for Mycobacterium tuberculosis H37Rv ATCC 27294; format: toxicity; conditions: read-out: Selectivity Index
[7] = Mycobacteroides abscessus, ATCC 19977, 168 h

Compound	MIC [1] [µM]	solubility [2] [µM]	Activity [1] [CFU]	MIC [1, 7] [µM]	Activity [3] [CFU]	MIC [3] [µM]	IC50 [4] [µM]	selectivity ratio [5]	selectivity ratio [6]
GENTAMICIN	10.5	–	–	–	–	–	–	–	–
O=C(NCCCCl)Oc1ccc(Br)cc1C(=O)Nc1ccc(Cl)c(Cl)c1	–	< 50	0	2.1 (≈ 1.01 µg/mL)	2	0.4 (≈ 0.192 µg/mL)	9.5	4.5	23.8
O=C(Nc1ccc(Cl)c(Cl)c1)c1cc(Cl)ccc1O	–	< 100	0	3.2 (≈ 1.01 µg/mL)	2	1.6 (≈ 0.507 µg/mL)	3.6	1.1	2.3
O=C(NCCCl)Oc1ccc(Cl)cc1C(=O)Nc1ccc(C(F)(F)F)cc1	–	< 50	0	1.2 (≈ 0.505 µg/mL)	1	0.5 (≈ 0.211 µg/mL)	7.6	6.3	15.2
O=C(c1ccccc1)c1ccc(NC(=O)c2cc(Cl)ccc2O)cc1	–	< 50	0	28.5 (≈ 10 µg/mL)	3	14.2 (≈ 5 µg/mL)	48	1.7	3.4
O=C(NCCCCl)Oc1ccc(Cl)cc1C(=O)Nc1ccc(Cl)c(Cl)c1	–	< 50	0	1.2 (≈ 0.523 µg/mL)	0	2.3 (≈ 1 µg/mL)	2.5	2.1	1.1
NNC(=O)c1ccncc1 [ISONIAZID]	–	–	26	292 (≈ 40 µg/mL)	0	1.17 (≈ 0.16 µg/mL)	–	–	–
O=C(NCCCl)Oc1ccc(Br)cc1C(=O)Nc1ccc(C(F)(F)F)cc1	–	< 50	0	4.3 (≈ 2 µg/mL)	0	0.4 (≈ 0.186 µg/mL)	9.3	2.2	23.3
O=C(NCCCl)Oc1ccc(Cl)cc1C(=O)Nc1ccc(Cl)c(Cl)c1	–	< 50	0	1.2 (≈ 0.507 µg/mL)	2	1.2 (≈ 0.507 µg/mL)	4.6	3.8	3.8
O=C(c1ccccc1)c1ccc(NC(=O)c2cc(Br)ccc2O)cc1	–	< 50	0	25.3 (≈ 10 µg/mL)	2	12.7 (≈ 5.03 µg/mL)	21.8	0.9	1.7
O=C(Oc1ccc(Cl)cc1C(=O)Nc1ccc(C(F)(F)F)cc1)c1cnc(Cl)cn1	–	< 100	0	5.5 (≈ 2.51 µg/mL)	3	1.1 (≈ 0.502 µg/mL)	1.1	0.2	1
CCCNC(=O)Oc1ccc(Cl)cc1C(=O)Nc1ccc(Cl)c(Cl)c1	–	< 50	0	1.3 (≈ 0.522 µg/mL)	0	0.2 (≈ 0.0803 µg/mL)	7	5.4	35
O=C(Oc1ccc(Cl)cc1C(=O)Nc1ccc(Cl)c(Cl)c1)c1cnc(Cl)cn1	–	< 100	0	1.1 (≈ 0.503 µg/mL)	10	1.1 (≈ 0.503 µg/mL)	10.1	9.2	9.2
O=C(Nc1ccc(C(F)(F)F)cc1)c1cc(Cl)ccc1O	–	–	0	3.2 (≈ 1.01 µg/mL)	0	1.6 (≈ 0.505 µg/mL)	5.3	–	–
O=C(Nc1ccc(Cl)c(Cl)c1)c1cc(Br)ccc1O	–	< 100	0	7 (≈ 2.53 µg/mL)	2	1.4 (≈ 0.505 µg/mL)	3.5	0.5	2.5
O=C(O)c1cn(C2CC2)c2cc(N3CCNCC3)c(F)cc2c1=O [CIPROFLOXACIN]	–	–	–	3 (≈ 0.994 µg/mL)	–	–	–	–	–
